# Results reported in ChEMBL document CHEMBL4177770, “Discovery of MK-6169, a Potent Pan-Genotype Hepatitis C Virus NS5A Inhibitor with Optimized Activity against Common Resistance-Associated Substitutions” (J Med Chem, 2018).
# How the values were obtained:
# [1] = molecular target: T1, Nonstructural protein 5A (Hepatitis C virus) (UniProt Q5L478); experiment: Inhibition of NS5A K24R mutant in HCV genotype 1a infected in HuH7 replicon cells assessed as decrease in viral replication after 3 days by RT-PCR method; format: cell-based; settings: Hepatitis C virus subtype 1a
# T1 sequence (whole entry): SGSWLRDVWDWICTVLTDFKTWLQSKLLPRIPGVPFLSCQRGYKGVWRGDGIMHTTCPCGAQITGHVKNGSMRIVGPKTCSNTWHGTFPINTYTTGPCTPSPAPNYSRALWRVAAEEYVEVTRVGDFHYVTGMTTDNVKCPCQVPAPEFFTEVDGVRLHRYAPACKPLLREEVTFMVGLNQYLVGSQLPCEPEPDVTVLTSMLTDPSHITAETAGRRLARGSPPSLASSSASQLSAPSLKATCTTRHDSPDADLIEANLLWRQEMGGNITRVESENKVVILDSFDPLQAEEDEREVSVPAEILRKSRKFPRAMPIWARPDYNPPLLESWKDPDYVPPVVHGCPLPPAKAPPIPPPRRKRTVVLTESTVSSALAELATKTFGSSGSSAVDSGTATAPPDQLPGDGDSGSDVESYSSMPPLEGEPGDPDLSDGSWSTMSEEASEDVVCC
# [2] = molecular target: T1, Nonstructural protein 5A (Hepatitis C virus); experiment: Inhibition of NS5A L31I mutant in HCV genotype 1b infected in HuH7 replicon cells assessed as decrease in viral replication after 3 days by RT-PCR method; format: cell-based; settings: Hepatitis C virus subtype 1b
# [3] = Drug level in Wistar Han rat at 100 mg/kg, po measured at 24 hrs by LC/MS method; format: ADME, organism-based; settings: in vivo, read-out: Drug uptake
# Procedure, shortened: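 Single rising oral dose study in fed male Wistar Han rats, dosed PO in 10% TWEEN at the indicated doses. Plasma was obtained by centrifuging the blood, and compound levels were determined by LC/MS.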
# [4] = Resistance ratio of EC90 for NS5A L31V mutant in HCV genotype 1b infected in HuH7 replicon cells to EC90 for NS5A in HCV genotype 1a infected in HuH7 replicon cells; format: cell-based
# [5] = molecular target: T1, Nonstructural protein 5A (Hepatitis C virus); experiment: Inhibition of NS5A in HCV genotype 2a infected in HuH7 replicon cells assessed as decrease in viral replication after 3 days by RT-PCR method; format: cell-based; settings: Hepatitis C virus subtype 2a
# [6] = Oral bioavailability in Beagle dog at 5 mg/kg by LC/MS method; format: ADME, organism-based, Canis lupus familiaris; settings: in vivo
# Procedure, shortened: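 Beagle dogs, two animals per dosing group. Oral dose was given in 10% TWEEN. Blood was collected and spun to plasma, and plasma compound levels were measured by LC/MS.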
# [7] = molecular target: T1, Nonstructural protein 5A (Hepatitis C virus); experiment: Inhibition of NS5A L31V mutant in HCV genotype 4a infected in HuH7 replicon cells assessed as decrease in viral replication after 3 days by RT-PCR method; format: cell-based; settings: Hepatitis C virus subtype 4a
# [8] = Resistance ratio of EC90 for NS5A A146S mutant in HCV genotype 2b infected in HuH7 replicon cells to EC90 for NS5A in HCV genotype 1a infected in HuH7 replicon cells; format: cell-based
# [9] = AUC in Wistar Han rat at 10 mg/kg, po by LC/MS method; format: ADME, organism-based; settings: in vivo
# Procedure, shortened: (§1)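 Male Wistar Han rats, two per dosing group, dosed orally at 10 mg/kg in 10% TWEEN. Plasma was separated from collected blood by centrifugation and analysed by LC/MS.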
# [10] = Resistance ratio of EC90 for NS5A in HCV genotype 2a infected in HuH7 replicon cells to EC90 for NS5A in HCV genotype 1a infected in HuH7 replicon cells; format: cell-based
# [11] = molecular target: T1, Nonstructural protein 5A (Hepatitis C virus); experiment: Inhibition of NS5A L31V mutant in HCV genotype 3a infected in HuH7 replicon cells assessed as decrease in viral replication after 3 days by RT-PCR method; format: cell-based; settings: Hepatitis C virus subtype 3a
# [12] = Resistance ratio of EC90 for NS5A in HCV genotype 4a infected in HuH7 replicon cells to EC90 for NS5A in HCV genotype 1a infected in HuH7 replicon cells; format: cell-based
# [13] = system: Hepatitis C virus subtype 1a; experiment: Resistance ratio of EC90 for NS5A A92P mutant in HCV genotype 1a infected in HuH7 replicon cells to EC90 for NS5A in HCV genotype 1a infected in HuH7 replicon cells; format: cell-based
# [14] = Oral bioavailability in Wistar Han rat at 10 mg/kg by LC/MS method; format: ADME, organism-based; settings: in vivo; procedure, shortened: as §1
# [15] = system: Nonstructural protein 5A (Hepatitis C virus), Q5L478 [UNDEFINED MUTATION]; experiment: Inhibition of NS5A L31M/Y93H double mutant in HCV genotype 1b infected in HuH7 replicon cells assessed as decrease in viral replication after 3 days by RT-PCR method; format: cell-based; settings: Hepatitis C virus subtype 1b
# [16] = molecular target: T1, Nonstructural protein 5A (Hepatitis C virus); experiment: Inhibition of NS5A L31V mutant in HCV genotype 1a infected in HuH7 replicon cells assessed as decrease in viral replication after 3 days by RT-PCR method; format: cell-based; settings: Hepatitis C virus subtype 1a
# [17] = system: Hepatitis C virus subtype 1a; experiment: Resistance ratio of EC90 for NS5A Y93N mutant in HCV genotype 1a infected in HuH7 replicon cells to EC90 for NS5A in HCV genotype 1a infected in HuH7 replicon cells; format: cell-based
# [18] = Resistance ratio of EC90 for NS5A A30K mutant in HCV genotype 3a infected in HuH7 replicon cells to EC90 for NS5A in HCV genotype 1a infected in HuH7 replicon cells; format: cell-based
# [19] = molecular target: T1, Nonstructural protein 5A (Hepatitis C virus); experiment: Inhibition of NS5A in HCV genotype 4a infected in HuH7 replicon cells assessed as decrease in viral replication after 3 days by RT-PCR method; format: cell-based; settings: Hepatitis C virus subtype 4a
# [20] = Clearance in Beagle dog at 1 mg/kg, iv by LC/MS method; format: ADME, organism-based, Canis lupus familiaris; settings: in vivo
# Procedure, shortened: (§2)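 Beagle dogs, two animals per group, dosed IV at 1 mg/kg in 60% PEG200. Plasma was prepared from collected blood by centrifugation, and compound was quantified by LC/MS.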
# [21] = Resistance ratio of EC90 for NS5A Y93H mutant in HCV genotype 3a infected in HuH7 replicon cells to EC90 for NS5A in HCV genotype 1a infected in HuH7 replicon cells; format: cell-based
# [22] = Half life in Beagle dog at 1 mg/kg, iv by LC/MS method; format: ADME, organism-based, Canis lupus familiaris; settings: in vivo; procedure, shortened: as §2
# [23] = molecular target: T1, Nonstructural protein 5A (Hepatitis C virus); experiment: Inhibition of NS5A A92T mutant in HCV genotype 1b infected in HuH7 replicon cells assessed as decrease in viral replication after 3 days by RT-PCR method; format: cell-based; settings: Hepatitis C virus subtype 1b
# [24] = Resistance ratio of EC90 for NS5A P32L mutant in HCV genotype 4a infected in HuH7 replicon cells to EC90 for NS5A in HCV genotype 1a infected in HuH7 replicon cells; format: cell-based
# [25] = system: Hepatitis C virus subtype 1a; experiment: Resistance ratio of EC90 for NS3 R155K mutant in HCV genotype 1a infected in HuH7 replicon cells to EC90 for NS5A in HCV genotype 1a infected in HuH7 replicon cells; format: cell-based
# [26] = Resistance ratio of EC90 for NS5A L31V mutant in HCV genotype 3a infected in HuH7 replicon cells to EC90 for NS5A in HCV genotype 1a infected in HuH7 replicon cells; format: cell-based
# [27] = molecular target: T1, Nonstructural protein 5A (Hepatitis C virus); experiment: Inhibition of NS5A M28K mutant in HCV genotype 1a infected in HuH7 replicon cells assessed as decrease in viral replication after 3 days by RT-PCR method; format: cell-based; settings: Hepatitis C virus subtype 1a
smiles,measurement,setting,value
COC(=O)N[C@H](C(=O)N1CCC[C@H]1c1ncc(-c2cc(F)c3c(c2)O[C@@H](c2ccc(C4CC4)s2)n2c-3cc3cc(-c4cnc([C@@H]5CCCN5C(=O)[C@@H](NC(=O)OC)[C@@H]5CCOC(C)(C)C5)[nH]4)ccc32)[nH]1)C(C)C,EC90,[1],0.34 pM
same,EC90,[2],21 pM
same,concentration at 24 h,[3],72 nM
same,Ratio,[4],1
same,EC90,[5],2.7 pM
same,bioavailability,[6],14.9%
same,EC90,[7],7.7 pM
same,Ratio,[8],1
same,AUC,[9],0.95 to 1.65 µM·h
same,Ratio,[10],< 1
same,EC90,[11],3200 pM
same,Ratio,[12],2
same,Ratio,[13],< 1
same,bioavailability,[14],6.6%
same,EC90,[15],190 pM
same,EC90,[16],4.3 pM
same,Ratio,[17],16
same,Ratio,[18],4
same,EC90,[19],6 pM
same,clearance,[20],2.9 mL/min/kg
same,Ratio,[21],571
same,half-life,[22],5.8 h
same,EC90,[23],3.9 pM
same,Ratio,[24],1
same,Ratio,[25],< 1
same,Ratio,[26],762
same,EC90,[27],420 pM
